Tests used:
[1] = target: Urease (Canavalia ensiformis, UniProt P07374); assay: Inhibition of jack bean urease using urea as substrate assessed as reduction in ammonia production after 30 mins by indophenol method
In short: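 Compounds were first screened, and those giving at least 50% inhibition went on to dose-response testing. For each, 7–9 serial dilutions were made in assay buffer, and curves were run under the same conditions as the initial screen.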

[2] = tested on: NCI-H157; assay: Growth inhibition of human NCI-H157 cells at 100 uM after 48 hrs by SRB assay; assay type: functional; conditions: NCI-H157, 48 h, read-out: GI
In short: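 H-157 cells seeded at 10⁴ cells per well and grown at 37 °C under 5% CO₂ to a monolayer within 24 h. Compound added, with a vincristine standard and a cells-plus-media blank, for 48 h. Cells fixed in 50% ice-cold TCA (4 °C, 1 h), washed 5× with PBS, stained with 0.4% w/v SRB in 1% acetic acid (30 min, RT), rinsed, and dye solubilized in 10 mM Tris base. A490 read minus A630 background; triplicate.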

[3] = target: Urease (Canavalia ensiformis) (UniProt P07374); assay: Inhibition of jack bean urease using urea as substrate assessed as reduction in ammonia production at 1 mM after 30 mins by indophenol method
Sequence of Urease (Canavalia ensiformis) (P07374 whole entry, looked up): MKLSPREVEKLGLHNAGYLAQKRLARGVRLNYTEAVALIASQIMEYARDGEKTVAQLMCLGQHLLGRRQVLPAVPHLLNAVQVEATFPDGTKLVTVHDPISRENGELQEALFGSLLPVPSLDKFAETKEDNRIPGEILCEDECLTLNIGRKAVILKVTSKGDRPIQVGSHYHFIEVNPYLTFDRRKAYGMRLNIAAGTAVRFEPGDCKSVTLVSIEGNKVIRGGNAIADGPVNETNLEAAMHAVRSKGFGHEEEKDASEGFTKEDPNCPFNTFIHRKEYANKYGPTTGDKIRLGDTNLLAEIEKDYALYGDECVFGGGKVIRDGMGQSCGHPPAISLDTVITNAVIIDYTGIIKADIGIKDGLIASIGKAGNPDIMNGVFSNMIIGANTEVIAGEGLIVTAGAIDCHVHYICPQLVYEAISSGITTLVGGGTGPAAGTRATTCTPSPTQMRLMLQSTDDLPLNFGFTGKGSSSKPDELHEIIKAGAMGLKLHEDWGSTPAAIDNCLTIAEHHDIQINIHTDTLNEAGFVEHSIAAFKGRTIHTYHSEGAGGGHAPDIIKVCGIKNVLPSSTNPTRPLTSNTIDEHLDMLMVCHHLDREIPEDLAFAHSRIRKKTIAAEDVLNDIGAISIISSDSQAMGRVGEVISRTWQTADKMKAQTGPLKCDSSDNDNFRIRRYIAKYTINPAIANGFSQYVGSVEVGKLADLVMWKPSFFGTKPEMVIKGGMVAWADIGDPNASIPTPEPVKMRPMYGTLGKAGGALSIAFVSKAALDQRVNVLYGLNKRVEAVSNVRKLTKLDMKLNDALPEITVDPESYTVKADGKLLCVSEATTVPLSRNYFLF

Sequence of Urease (P07374 whole entry): as the sequence (P07374 whole entry, looked up) above

Row | inhibition [3] [%] | Compound | IC50 [1] [µM] | inhibition of growth at 100 µM [2] [%]
1 |  | O=C(NC(=S)Nc1ccccc1C(F)(F)F)c1cccc(Cl)c1 | 5.58 | 36.9
2 |  | O=C(NC(=S)NC1CCCCC1)c1cccc(Cl)c1 | 14.3 | 48.5
3 |  | O=C(NC(=S)Nc1ncccn1)c1cccc(Cl)c1 | 2.11 | 57.2
4 |  | Cc1cccc(NC(=S)NC(=O)c2cccc(Cl)c2)c1C | 4.45 | 41.7
5 |  | O=C(NC(=S)Nc1cccc(Br)c1)c1cccc(Cl)c1 | 20.1 | 32.4
6 | 37.1 | O=C(NC(=S)Nc1cccc2ccccc12)c1cccc(Cl)c1 |  | 42.2
7 |  | O=C(NC(=S)Nc1cccc(Cl)c1Cl)c1cccc(Cl)c1 | 1.92 | 50.7
8 |  | O=C(NC(=S)Nc1cc(Cl)cc(Cl)c1)c1cccc(Cl)c1 | 6.53 | 48.5
9 |  | CCc1cccc(CC)c1NC(=S)NC(=O)c1cccc(Cl)c1 | 12.6 | 41.2
10 | 23.1 | O=C(NC(=S)Nc1ccc([N+](=O)[O-])cc1[N+](=O)[O-])c1cccc(Cl)c1 |  | 36.1
11 | 27.4 | O=C(NC(=S)NCc1ccccc1Cl)c1cccc(Cl)c1 |  | 27.6
12 |  | O=C(NC(=S)Nc1ccc(Br)cc1Br)c1cccc(Cl)c1 | 6.32 | 38.2
13 | 25.7 | O=C(NC(=S)Nc1ccccc1Cl)c1cccc(Cl)c1 |  | 45.4
14 |  | O=C(NC(=S)Nc1cc(Cl)c(Cl)cc1Cl)c1cccc(Cl)c1 | 7.41 | 43.3
15 | 28.1 | O=C(NC(=S)Nc1ccc([N+](=O)[O-])cc1)c1cccc(Cl)c1 |  | 32.7
16 |  | O=C(NC(=S)Nc1cc(Cl)ccc1Cl)c1cccc(Cl)c1 | 9.72 | 46.6
17 |  | CN(C(=S)NC(=O)c1cccc(Cl)c1)c1ccccc1 | 17.5 | 45.1
18 |  | COc1ccccc1NC(=S)NC(=O)c1cccc(Cl)c1 | 3.79 | 42.8
19 | 29.9 | O=C(NC(=S)N(C1CCCCC1)C1CCCCC1)c1cccc(Cl)c1 |  | 47.8

Row | inhibition [3] [%] | Compound | IC50 [1] [µM] | inhibition of growth at 100 µM [2] [%]
20 | 27.9 | O=C(NC(=S)Nc1nc2ccccc2s1)c1cccc(Cl)c1 |  | 48.8
21 |  | O=C(NC(=S)Nc1ccc(C(F)(F)F)cc1)c1cccc(Cl)c1 | 7.04 | 44.6
22 |  | O=C(NC(=S)Nc1cccc(C(F)(F)F)c1)c1cccc(Cl)c1 | 2.86 | 48.9
23 | 21.7 | COc1cccc(NC(=S)NC(=O)c2cccc(Cl)c2)c1 |  | 42.2
24 | 32.7 | O=C(NC(=S)Nc1c(Cl)c(Cl)cc(Cl)c1Cl)c1cccc(Cl)c1 |  | 45.5
25 |  | Cc1cc(C)c(NC(=S)NC(=O)c2cccc(Cl)c2)c(C)c1 | 1.23 | 43.7
26 |  | O=C(NC(=S)Nc1c(Cl)cccc1Cl)c1cccc(Cl)c1 | 5.38 | 42.2
27 |  | O=C(NC(=S)Nc1ccccc1[N+](=O)[O-])c1cccc(Cl)c1 | 8.59 | 36.4
28 | 36.7 | O=C(NC(=S)Nc1ccc(Cl)c(Cl)c1)c1cccc(Cl)c1 |  | 39.4
29 |  | O=C(NC(=S)Nc1ccccc1)c1cccc(Cl)c1 | 3.24 | 45.2
30 |  | O=C(NC(=S)Nc1ccc(Cl)cc1)c1cccc(Cl)c1 | 11.7 | 52.6
31 |  | CC[C@]1(O)C[C@H]2CN(CCc3c([nH]c4ccccc34)[C@@](C(=O)OC)(c3cc4c(cc3OC)N(C=O)[C@H]3[C@@](O)(C(=O)OC)[C@H](OC(C)=O)[C@]5(CC)C=CCN6CC[C@]43[C@@H]65)C2)C1 [VINCRISTINE] |  | 74.6
32 |  | O=C(NC(=S)Nc1ccc(Cl)cc1Cl)c1cccc(Cl)c1 | 1.34 | 38.9
33 | 36.9 | CCCCc1ccc(NC(=S)NC(=O)c2cccc(Cl)c2)cc1 |  | 47.7
34 |  | O=C(NC(=S)NCc1ccccc1)c1cccc(Cl)c1 | 16.4 | 40.5
35 |  | Cc1ccc(NC(=S)NC(=O)c2cccc(Cl)c2)cc1 | 12.4 | 39.4
36 | 29.1 | O=C(NC(=S)Nc1cccc(Cl)c1)c1cccc(Cl)c1 |  | 52.9
37 |  | O=C(NC(=S)Nc1ccc(F)cc1)c1cccc(Cl)c1 | 2.91 | 
38 |  | O=C(NC(=S)Nc1c(Cl)cc(Cl)cc1Cl)c1cccc(Cl)c1 | 3.64 | 60.9

From ChEMBL document CHEMBL3826920, “Solution-phase microwave assisted parallel synthesis, biological evaluation and in silico docking studies of N,N'-disubstituted thioureas derived from 3-chlorobenzoic acid” (Bioorg Med Chem, 2016)
